Test results published in ChEMBL document CHEMBL1126090, “Electrophilic opioid ligands. Oxygen tethered alpha-methylene-gamma-lactone, acrylate, isothiocyanate, and epoxide derivatives of 6 beta-naltrexol” (J Med Chem, 1992).

Assays:
Mu-type opioid receptor = Mu-type opioid receptor (Cavia porcellus, UniProt P97266); assay: inhibition of 1.0 nM [3H]- DAGO binding to guinea pig brain membrane opioid receptor mu
Procedure, shortened: (§1)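 Crude guinea pig brain membrane homogenate. Compounds as free amine in 50% acetic acid, serially diluted in water; nine concentrations in competition with radioligand ([3H]DAGO for μ; [3H]bremazocine plus unlabeled DAGO and DPDPE for κ). Incubated in 50 mM Tris-HCl pH 7.4, 25 °C, 1 h. Then GF/B filtration, two cold buffer rinses, scintillation counting. IC50 by log-probit analysis.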

[1] = target: Kappa-type opioid receptor (Cavia porcellus, UniProt P41144); assay: Displacement of 0.5 nM [3H]bremazocine from guinea pig brain membrane opioid receptor kappa with 100 nM DAGO and 100 nM DPDPE; procedure, shortened: as §1
Kappa-type opioid receptor, sequence (P41144 whole entry): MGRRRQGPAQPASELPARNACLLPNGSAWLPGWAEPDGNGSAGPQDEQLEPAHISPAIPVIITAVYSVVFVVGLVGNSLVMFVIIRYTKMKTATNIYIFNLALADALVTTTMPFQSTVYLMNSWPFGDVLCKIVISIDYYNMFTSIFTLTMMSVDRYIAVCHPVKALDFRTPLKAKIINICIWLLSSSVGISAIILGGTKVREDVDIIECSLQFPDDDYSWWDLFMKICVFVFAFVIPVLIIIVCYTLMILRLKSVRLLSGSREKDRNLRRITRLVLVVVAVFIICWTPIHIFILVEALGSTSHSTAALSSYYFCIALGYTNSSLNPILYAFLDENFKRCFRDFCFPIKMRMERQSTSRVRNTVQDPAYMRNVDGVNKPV

[2] = target: Opioid receptors; mu/kappa/delta; assay: Inhibition of 0.5 nM [3H]bremazocine binding to guinea pig brain membrane opioid receptors; design: species or system Cavia porcellus
[3] = target: Mu-type opioid receptor (Cavia porcellus) (UniProt P97266); assay: Compound was evaluated for the percent recovery of 1.0 nM of [3H]- DAGO binding to opioid receptor mu in guinea pig brain membranes at 10 (nM) concentration protection by 1 uM Naloxone.; type: cell membranes; conditions: Membrane
Mu-type opioid receptor (Cavia porcellus), sequence (P97266 whole entry): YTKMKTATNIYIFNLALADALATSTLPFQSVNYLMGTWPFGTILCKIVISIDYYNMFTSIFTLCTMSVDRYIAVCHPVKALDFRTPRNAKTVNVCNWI
Procedure, shortened: (§2)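 Membranes were then washed (4-fold dilution, 20000g for 15 min, 37 °C for 15 min in 3 volumes, recentrifuged) and assayed with the named radioligand by filtration binding. Reported as percent recovery.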

[4] = target: T1, Opioid receptors; mu/kappa/delta (Homo sapiens) (UniProt P41145+P41143+P35372); assay: Compound was evaluated for the percent recovery of 0.5 nM of [3H]- bremazocine binding to total opioid receptor in guinea pig brain membranes at 50 (nM) concentration protection by 1 uM Naloxone.; type: cell membranes; conditions: Cavia porcellus, Membrane, target entry is the homologue from another species; procedure, shortened: as §2
T1 sequence (P35372 whole entry, looked up): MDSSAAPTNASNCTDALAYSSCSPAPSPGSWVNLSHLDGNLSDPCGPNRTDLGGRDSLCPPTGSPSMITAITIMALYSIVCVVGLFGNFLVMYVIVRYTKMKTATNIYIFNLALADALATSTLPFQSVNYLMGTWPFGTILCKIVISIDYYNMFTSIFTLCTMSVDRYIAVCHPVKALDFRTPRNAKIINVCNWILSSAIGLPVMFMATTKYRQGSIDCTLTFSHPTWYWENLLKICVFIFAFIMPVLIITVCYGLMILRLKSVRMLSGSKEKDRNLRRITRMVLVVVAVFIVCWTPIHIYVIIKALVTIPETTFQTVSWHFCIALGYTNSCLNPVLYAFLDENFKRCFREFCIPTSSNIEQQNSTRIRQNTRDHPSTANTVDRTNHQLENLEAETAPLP
T1 sequence (P41143 whole entry, looked up): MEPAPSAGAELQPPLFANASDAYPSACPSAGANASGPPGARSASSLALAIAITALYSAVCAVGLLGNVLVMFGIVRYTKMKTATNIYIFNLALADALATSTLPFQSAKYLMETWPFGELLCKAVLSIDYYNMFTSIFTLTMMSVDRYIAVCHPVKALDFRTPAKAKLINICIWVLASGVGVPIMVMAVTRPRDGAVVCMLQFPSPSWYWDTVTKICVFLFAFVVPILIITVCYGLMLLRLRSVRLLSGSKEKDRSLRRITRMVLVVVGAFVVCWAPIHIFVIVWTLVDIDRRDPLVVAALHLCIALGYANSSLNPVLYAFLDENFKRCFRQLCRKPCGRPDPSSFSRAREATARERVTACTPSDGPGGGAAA
T1 sequence (P41145 whole entry, looked up): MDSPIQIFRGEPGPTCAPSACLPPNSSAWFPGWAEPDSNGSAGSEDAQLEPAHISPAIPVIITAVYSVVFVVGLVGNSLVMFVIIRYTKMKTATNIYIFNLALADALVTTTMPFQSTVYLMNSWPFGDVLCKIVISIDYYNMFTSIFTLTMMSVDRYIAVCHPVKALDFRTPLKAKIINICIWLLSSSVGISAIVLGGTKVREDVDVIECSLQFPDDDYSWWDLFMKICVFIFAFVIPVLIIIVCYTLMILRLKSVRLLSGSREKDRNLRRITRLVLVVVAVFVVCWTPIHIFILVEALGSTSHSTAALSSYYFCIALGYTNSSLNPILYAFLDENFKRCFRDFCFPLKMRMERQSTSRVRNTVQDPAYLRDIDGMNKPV

[5] = target: Mu-type opioid receptor (Cavia porcellus) (UniProt P97266); assay: Compound was evaluated for the percent recovery of 1.0 nM of [3H]- DAGO binding to opioid receptor mu in un washed guinea pig brain membranes at 10(nM) concentration; conditions: Membrane
[6] = target: T1, Opioid receptors; mu/kappa/delta (Homo sapiens); assay: Compound was evaluated for the percent recovery of 0.5 nM of [3H]- bremazocine binding to of total opioid receptor in washed guinea pig brain membranes at 50 (nM) concentration of the compound; type: cell membranes; conditions: Cavia porcellus, Membrane, target entry is the homologue from another species
Procedure, shortened: (§3)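 Guinea pig brain membranes were exposed to ligand for 1 h at 25 °C. Washing: 4-fold dilution with buffer, 20000g for 15 min, pellet resuspended in 3 volumes of buffer, 37 °C for 15 min, recentrifuged, resuspended in the original volume. Rebinding with the named radioligand in Tris-HCl pH 7.4, 25 °C, 1 h, filtration, scintillation. Reported as percent recovery.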

[7] = target: Mu-type opioid receptor (Cavia porcellus) (UniProt P97266); assay: Compound was evaluated for the percent recovery of 1.0 nM of [3H]- DAGO binding to opioid receptor mu in washed guinea pig brain membranes at 10(nM) concentration; type: cell membranes; conditions: Membrane; procedure, shortened: as §3
[8] = target: Delta-type opioid receptor (Homo sapiens) (UniProt P41143); assay: Compound was evaluated for the percent recovery of 1.0 nM of [3H]- DPDPE binding to Opioid receptor delta 1 in guinea pig brain membranes at 17(nM) concentration protection by 1 uM Naloxone.; type: cell membranes; conditions: Cavia porcellus, Membrane, target entry is the homologue from another species; procedure, shortened: as §2
Delta-type opioid receptor (Homo sapiens), sequence (P41143 whole entry): as the sequence (P41143 whole entry, looked up) above

[9] = target: T1, Opioid receptors; mu/kappa/delta (Homo sapiens); assay: Compound was evaluated for the percent recovery of 0.5 nM of [3H]- bremazocine binding to of total opioid receptor in unwashed guinea pig brain membranes at 50(nM) concentration of the compound; type: cell membranes; conditions: Cavia porcellus, Membrane, target entry is the homologue from another species
[10] = target: T1, Opioid receptors; mu/kappa/delta (Homo sapiens); assay: Compound was evaluated for the percent recovery of 0.5 nM of [3H]- bremazocine binding to total opioid receptor in washed guinea pig brain membranes at 50 (nM) concentration of the compound; type: cell membranes; conditions: Cavia porcellus, Membrane, target entry is the homologue from another species; procedure, shortened: as §3
[11] = target: T1, Opioid receptors; mu/kappa/delta (Homo sapiens); assay: Compound was evaluated for the percent recovery of 0.5 nM of [3H]- bremazocine binding to total opioid receptor in unwashed guinea pig brain membranes at 50 (nM) concentration of the compound; type: cell membranes; conditions: Cavia porcellus, Membrane, target entry is the homologue from another species
[12] = target: Mu-type opioid receptor (Cavia porcellus) (UniProt P97266); assay: Compound was evaluated for the percent recovery of 1.0 nM of [3H]- DAGO binding to opioid receptor mu in washed guinea pig brain membranes at 10 (nM) concentration; type: cell membranes; conditions: Membrane; procedure, shortened: as §3
[13] = target: Delta-type opioid receptor (Homo sapiens) (UniProt P41143); assay: Compound was evaluated for the percent recovery of 1.0 nM of [3H]- DPDPE binding to Opioid receptor delta 1 in guinea pig brain membranes at 22(nM) concentration protection by 1 uM Naloxone.; type: cell membranes; conditions: Cavia porcellus, Membrane, target entry is the homologue from another species; procedure, shortened: as §2
[14] = target: Mu-type opioid receptor (Cavia porcellus) (UniProt P97266); assay: Compound was evaluated for the percent recovery of 1.0 nM of [3H]- DAGO binding to opioid receptor mu in un washed guinea pig brain membranes at 10 (nM) concentration; conditions: Membrane

Mu-type opioid receptor, sequence (P97266 whole entry): as the sequence (P97266 whole entry) above

Structure (SMILES) | IC50 (Mu-type opioid receptor) | IC50 [1] | IC50 [2] | % recovery [3] | % recovery [4] | % recovery [5] | % recovery [6] | % recovery [7] | % recovery [8] | % recovery [9] | % recovery [10] | % recovery [11] | % recovery [12] | % recovery [13] | % recovery [14]
C=C1C[C@@H](CO[C@@H]2CC[C@@]3(O)[C@H]4Cc5ccc(O)c6c5[C@@]3(CCN4CC3CC3)[C@H]2O6)OC1=O | 3.4 nM | 28 nM | 18 nM | – | – | – | – | – | – | – | – | – | – | – | –
C=C1C[C@H](CO[C@@H]2CC[C@@]3(O)[C@H]4Cc5ccc(O)c6c5[C@@]3(CCN4CC3CC3)[C@H]2O6)OC1=O | 4.2 nM | 44 nM | 19 nM | 88 | – | – | – | – | – | – | – | – | – | – | –
Oc1ccc2c3c1O[C@H]1[C@H](OC[C@H]4CO4)CC[C@@]4(O)[C@@H](C2)N(CC2CC2)CC[C@]314 | 2.9 nM | 17 nM | 11 nM | – | – | – | – | – | – | – | – | – | – | – | –
C=C1C[C@@H](CO[C@@H]2CC[C@@]3(OC(C)=O)[C@H]4Cc5ccc(O)c6c5[C@@]3(CCN4CC3CC3)[C@H]2O6)OC1=O | 2.8 nM | 25 nM | 14 nM | 55 | 61 | 21 | 54 | 71 | 71 | 20 | – | – | – | – | –
Oc1ccc2c3c1O[C@H]1[C@H](OC[C@@H]4CO4)CC[C@@]4(O)[C@@H](C2)N(CC2CC2)CC[C@]314 | 3.5 nM | 17 nM | 12 nM | – | 88 | – | – | – | – | – | 79 | 10 | – | – | –
C=C1C[C@H](CO[C@@H]2CC[C@@]3(OC(C)=O)[C@H]4Cc5ccc(O)c6c5[C@@]3(CCN4CC3CC3)[C@H]2O6)OC1=O | 2.2 nM | 48 nM | 15 nM | 94 | 84 | – | – | – | – | – | 68 | 27 | 49 | 86 | 10
